Source: ChEMBL document CHEMBL2434829, “Synthesis of new andrographolide derivatives and evaluation of their antidyslipidemic, LDL-oxidation and antioxidant activity” (2013)
Calls of active or inactive are those of the source. The calls are words filed in the database; no cut-off is given here.

What was measured:
[1] = Antioxidant activity assessed as reduction of microsomal lipid per-oxidation level by measuring formation of malondialdehyde at 200 ug/ml after 90 mins by spectrophotometric analysis relative to control; type: functional; design: scale not given: the % may be the effect or the level left
[2] = Antioxidant activity assessed as decrease in hydroxyl radicals level by measuring formation of malondialdehyde at 200 ug/ml after 90 mins by spectrophotometric analysis relative to control; type: functional; design: scale not given: the % may be the effect or the level left
Outline: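 Hydroxyl radicals generated without enzyme from deoxyribose 2.8 mM, FeSO4·7H2O 2 mM, sodium ascorbate 2.0 mM and H2O2 2.8 mM in 50 mM KH2PO4 pH 7.4. Compound at 200 µg/mL. Incubated 37 °C for 90 min. Mannitol as standard.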

Rattus norvegicus [3] = experiment: Antidyslipidemic activity in Charles foster rat assessed as decrease in triton WR-1339-induced total cholesterol level in plasma at 100 mg/kg, po after 18 hrs relative to triton-treated rat; type: functional; design: scale not given: the % may be the effect or the level left
Outline: (§1)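 Male adult Charles Foster rats (200–225 g), six per group. Triton WR-1339 400 mg/kg i.p., with test agent given orally at the same time as a gum acacia suspension in water; food withdrawn. Controls received vehicle. At 18 h, retro-orbital EDTA blood taken and centrifuged 2500 × g for 10 min at 4 °C. Plasma diluted 1:3 in saline; TC, PL and TG read enzymatically on an autoanalyzer. Percent change against triton group.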

Rattus norvegicus [4] = experiment: Antidyslipidemic activity in Charles foster rat assessed as decrease in triton WR-1339-induced triglyceride level in plasma at 100 mg/kg, po after 18 hrs relative to triton-treated rat; type: functional; design: scale not given: the % may be the effect or the level left; outline: as §1
Rattus norvegicus [5] = experiment: Antidyslipidemic activity in Charles foster rat assessed as decrease in triton WR-1339-induced phospholipid level in plasma at 100 mg/kg, po after 18 hrs relative to triton-treated rat; type: functional; design: scale not given: the % may be the effect or the level left; outline: as §1
[6] = Antioxidant activity assessed as decrease in superoxide anions level by measuring formation of formazone at 200 ug/ml after 30 mins by spectrophotometric analysis relative to control; type: functional; design: scale not given: the % may be the effect or the level left
Outline: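 Superoxide made enzymatically with xanthine ([…]), xanthine oxidase (0.04 U) and nitroblue tetrazolium (320 µM) in 100 mM phosphate buffer pH 8.2. Compound at 200 µg/mL, sonicated in buffer. Incubated 37 °C for 30 min, stopped with glacial acetic acid, formazan read spectrophotometrically. Allopurinol as standard.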

Rattus norvegicus [7] = experiment: Antidyslipidemic activity in Charles foster rat assessed as increase in triton WR-1339-reduced post heparin lipolytic activity level in plasma at 100 mg/kg, po after 18 hrs by spectrophotometric analysis relative to triton-treated rat; type: functional; design: scale not given: the % may be the effect or the level left
Outline: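 Triton WR-1339 hyperlipidemia in male Charles Foster rats: 400 mg/kg i.p. plus oral dose in gum acacia vehicle, fasted, 6 rats/group. Plasma taken 18 h later from retro-orbital blood. Post-heparin lipolytic activity measured spectrophotometrically as nmol free fatty acids formed/h/ml plasma. Percent change against triton-only rats; mean ± SD.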

Rattus norvegicus [8] = experiment: Antidyslipidemic activity in Charles foster rat assessed as increase in triton WR-1339-reduced lipoprotein lipase level in liver at 100 mg/kg, po relative to triton-treated rat; type: functional, organism-based; design: dose 100 mg/kg
Outline: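 Rats given triton WR-1339 (400 mg/kg i.p.) with oral test agent in gum acacia, 6 per group. Liver homogenized 10% w/v in cold 100 mM phosphate buffer pH 7.2 and assayed for total lipoprotein lipase lipolytic activity. Mean ± SD.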

| Compound | Activity [1] [%] | Activity [2] [%] | Activity (Rattus norvegicus [3]) [%] | Activity (Rattus norvegicus [4]) [%] | Activity (Rattus norvegicus [5]) [%] | Activity [6] [%] | Activity (Rattus norvegicus [7]) [%] | Activity (Rattus norvegicus [8]) |
| --- | --- | --- | --- | --- | --- | --- | --- | --- |
| Cc1c(C)c2c(c(C)c1O)CC[C@@](C)(CCC[C@H](C)CCC[C@H](C)CCCC(C)C)O2 | 55 | – | – | – | – | – | – | – |
| C[C@]1(CO)[C@H]2CC[C@@]3(CO3)[C@@H](C/C=C3/C(=O)OC[C@H]3O)[C@]2(C)CC[C@H]1O | 14 | 15 | 15 | 14 | 17 | 17 | 6 | – |
| C=C1CC[C@@H]2[C@]3(C)COC(C)(C)O[C@@H]3CC[C@@]2(C)[C@@H]1C/C=C1/C(=O)OC[C@H]1OC(C)=O | 26 | 25 | 16 | 13 | 14 | 23 | 5 | – |
| CC1CC[C@@H]2[C@](C)(CO)[C@H](O)CC[C@@]2(C)[C@@H]1CCC1C(=O)OC[C@H]1O (stereo partly specified) | 14 | 17 | 11 | 15 | 13 | 13 | 4 | – |
| C=C1CC[C@@H]2[C@]3(C)COC(C)(C)O[C@@H]3CC[C@@]2(C)[C@@H]1C/C=C1/C(=O)OC[C@H]1O | 17 | 11 | 16 | 15 | 12 | 15 | 6 | – |
| C=C1CC[C@@H]2[C@](C)(CO)[C@H](O)CC[C@@]2(C)[C@@H]1CCC1=CCOC1=O [DEOXYANDROGRAPHOLIDE] | 13 | 16 | 17 | 12 | 14 | 11 | 6 | – |
| C=C1CC[C@@H]2[C@](C)(COS(=O)(=O)c3c(C)cc(C)cc3C)[C@H](O)CC[C@@]2(C)[C@@H]1C/C=C1/C(=O)OC[C@H]1OC(C)=O | 26 | 28 | 12 | 11 | 14 | 31 | 6 | – |
| OC[C@@H](O)[C@@H](O)[C@H](O)[C@H](O)CO | – | 50 | – | – | – | – | – | – |
| CC(C)OC(=O)C(C)(C)Oc1ccc(C(=O)c2ccc(Cl)cc2)cc1 [FENOFIBRATE] | – | – | 32 | 33 | 33 | – | 17 | Active |
| Cc1ccc(C)c(OCCCC(C)(C)C(=O)O)c1 [GEMFIBROZIL] | – | – | 30 | 28 | 30 | – | 16 | Active |
| C=C1CC[C@@H]2[C@](C)(COS(=O)(=O)c3ccc(C)cc3)[C@H](O)CC[C@@]2(C)[C@@H]1C/C=C1/C(=O)OC[C@H]1OC(C)=O | 29 | 30 | 20 | 22 | 22 | 27 | 13 | – |
| C=C1CC[C@@H]2[C@](C)(CO)[C@H](O)CC[C@@]2(C)[C@@H]1CCC1C(=O)OC[C@H]1O (stereo partly specified) | 10 | 11 | 12 | 11 | 10 | 14 | 5 | – |
| C=C1CC[C@@H]2[C@](C)(CO)[C@H](O)CC[C@@]2(C)[C@@H]1C/C=C1/C(=O)OC[C@H]1OC(C)=O | 19 | 17 | 13 | 15 | 13 | 19 | 7 | – |
| C=C1CC[C@@H]2[C@](C)(COC(C)=O)[C@H](OC(C)=O)CC[C@@]2(C)[C@@H]1C/C=C1/C(=O)OC[C@H]1OC(C)=O | 11 | 16 | 19 | 18 | 16 | 12 | 11 | – |
| Oc1ncnc2[nH]ncc12 | – | – | – | – | – | 54 | – | – |
| CC1CC[C@@H]2[C@](C)(CO)[C@H](O)CC[C@@]2(C)[C@@H]1C/C=C1/C(=O)OC[C@H]1O (stereo partly specified) | 17 | 15 | 14 | 15 | 17 | 19 | 5 | – |
| C=C1CC[C@@H]2[C@](C)(COS(=O)(=O)c3c(C)cc(C)cc3C)[C@H](O)CC[C@@]2(C)[C@@H]1C/C=C1/C(=O)OC[C@H]1O | 26 | 25 | 22 | 20 | 20 | 23 | 12 | – |
| C=C1CC[C@H]2[C@@](C)(CCC(=O)[C@@]2(C)C=O)[C@@H]1C/C=C1/C(=O)OC[C@H]1O | 14 | 12 | 13 | 10 | 10 | 16 | 4 | – |
| C=C1CC[C@@H]2[C@](C)(CO)[C@H](O)CC[C@@]2(C)[C@@H]1C/C=C1\C=COC1=O | 13 | 18 | 19 | 18 | 17 | 16 | 10 | – |
